Assay results as given in ChEMBL document CHEMBL3421533, “The Discovery of Orally Bioavailable Tyrosine Threonine Kinase (TTK) Inhibitors: 3-(4-(heterocyclyl)phenyl)-1H-indazole-5-carboxamides as Anticancer Agents” (J Med Chem, 2015).

How the values were obtained:
[1] = tested on: MDA-MB-468; assay: Cytotoxicity against human MDA-MB-468 cells after 5 days by sulforhodamine B assay; assay type: functional
Procedure, shortened: (§1)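 Cancer lines were seeded at 800–6000 cells per well according to growth rate, 24 h before compound overlay. After culture, cells were fixed in situ and stained with sulforhodamine B. GI50 values were derived by curve fitting.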

[2] = molecular target: T1, Aurora kinase A (Homo sapiens, UniProt O14965); assay: Inhibition of recombinant AURKA (unknown origin) preincubated for 15 mins prior to ATP addition by FRET-based homogenous assay
T1 sequence (O14965 whole entry): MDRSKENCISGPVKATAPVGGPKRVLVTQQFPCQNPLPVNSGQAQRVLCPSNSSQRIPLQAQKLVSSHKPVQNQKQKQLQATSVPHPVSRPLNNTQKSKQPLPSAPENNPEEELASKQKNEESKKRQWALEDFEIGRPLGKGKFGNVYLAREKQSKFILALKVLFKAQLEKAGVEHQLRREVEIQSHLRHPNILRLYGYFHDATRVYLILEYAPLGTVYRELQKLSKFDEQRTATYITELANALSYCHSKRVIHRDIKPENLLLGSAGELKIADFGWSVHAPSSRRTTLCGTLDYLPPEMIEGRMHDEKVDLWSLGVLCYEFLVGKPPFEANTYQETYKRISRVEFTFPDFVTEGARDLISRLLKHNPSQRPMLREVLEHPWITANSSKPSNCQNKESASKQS

[3] = molecular target: Vascular endothelial growth factor receptor 2 (Homo sapiens, UniProt P35968); assay: Inhibition of recombinant KDR (unknown origin) preincubated for 15 mins prior to ATP addition by FRET-based homogenous assay
Sequence of Vascular endothelial growth factor receptor 2 (P35968 whole entry): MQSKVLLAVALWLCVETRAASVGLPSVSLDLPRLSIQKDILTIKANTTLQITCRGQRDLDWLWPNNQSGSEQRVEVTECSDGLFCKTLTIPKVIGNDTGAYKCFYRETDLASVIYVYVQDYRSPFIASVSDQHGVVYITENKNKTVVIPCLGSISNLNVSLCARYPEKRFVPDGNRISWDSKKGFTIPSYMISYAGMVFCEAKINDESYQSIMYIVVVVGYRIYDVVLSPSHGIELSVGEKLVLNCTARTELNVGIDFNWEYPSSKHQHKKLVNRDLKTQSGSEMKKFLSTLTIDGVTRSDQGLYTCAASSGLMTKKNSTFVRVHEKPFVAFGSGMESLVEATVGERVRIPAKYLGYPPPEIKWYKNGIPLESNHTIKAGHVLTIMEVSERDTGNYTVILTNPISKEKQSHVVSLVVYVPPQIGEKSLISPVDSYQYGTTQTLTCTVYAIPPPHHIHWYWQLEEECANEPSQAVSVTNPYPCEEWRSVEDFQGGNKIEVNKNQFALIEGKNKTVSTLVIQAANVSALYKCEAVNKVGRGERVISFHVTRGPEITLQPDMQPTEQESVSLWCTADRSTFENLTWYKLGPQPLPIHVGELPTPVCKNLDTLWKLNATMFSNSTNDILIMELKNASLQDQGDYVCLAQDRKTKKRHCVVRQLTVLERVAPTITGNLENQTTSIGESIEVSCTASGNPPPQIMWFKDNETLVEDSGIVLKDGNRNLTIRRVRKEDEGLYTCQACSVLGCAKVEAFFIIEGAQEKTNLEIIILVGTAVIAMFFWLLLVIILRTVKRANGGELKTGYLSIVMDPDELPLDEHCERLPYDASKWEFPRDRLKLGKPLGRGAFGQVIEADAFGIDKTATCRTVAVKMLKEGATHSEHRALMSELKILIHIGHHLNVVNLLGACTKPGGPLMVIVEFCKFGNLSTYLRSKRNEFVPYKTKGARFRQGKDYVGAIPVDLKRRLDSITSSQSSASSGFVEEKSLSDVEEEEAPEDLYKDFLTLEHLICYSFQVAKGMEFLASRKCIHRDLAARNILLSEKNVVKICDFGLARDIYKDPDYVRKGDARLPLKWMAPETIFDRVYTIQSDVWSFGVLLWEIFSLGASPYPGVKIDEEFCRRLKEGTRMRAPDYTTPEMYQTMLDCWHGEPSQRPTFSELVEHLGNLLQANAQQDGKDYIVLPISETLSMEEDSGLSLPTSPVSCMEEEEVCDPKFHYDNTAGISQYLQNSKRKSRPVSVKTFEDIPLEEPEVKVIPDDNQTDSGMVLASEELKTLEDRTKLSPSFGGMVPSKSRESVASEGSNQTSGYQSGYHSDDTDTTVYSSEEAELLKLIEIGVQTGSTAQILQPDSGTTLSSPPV

[4] = (§2) Half life in rat liver microsomes at 1 uM by LC-MS analysis; assay type: ADME; conditions: liver microsomes
[5] = molecular target: T2, Dual specificity protein kinase TTK (Homo sapiens, UniProt P33981); assay: Inhibition of amino terminal GST-fused full length human TTK using His6-SUMO-TTK-N as substrate preincubated for 15 mins prior to ATP addition by indirect ELISA detection system
T2 sequence (P33981 whole entry): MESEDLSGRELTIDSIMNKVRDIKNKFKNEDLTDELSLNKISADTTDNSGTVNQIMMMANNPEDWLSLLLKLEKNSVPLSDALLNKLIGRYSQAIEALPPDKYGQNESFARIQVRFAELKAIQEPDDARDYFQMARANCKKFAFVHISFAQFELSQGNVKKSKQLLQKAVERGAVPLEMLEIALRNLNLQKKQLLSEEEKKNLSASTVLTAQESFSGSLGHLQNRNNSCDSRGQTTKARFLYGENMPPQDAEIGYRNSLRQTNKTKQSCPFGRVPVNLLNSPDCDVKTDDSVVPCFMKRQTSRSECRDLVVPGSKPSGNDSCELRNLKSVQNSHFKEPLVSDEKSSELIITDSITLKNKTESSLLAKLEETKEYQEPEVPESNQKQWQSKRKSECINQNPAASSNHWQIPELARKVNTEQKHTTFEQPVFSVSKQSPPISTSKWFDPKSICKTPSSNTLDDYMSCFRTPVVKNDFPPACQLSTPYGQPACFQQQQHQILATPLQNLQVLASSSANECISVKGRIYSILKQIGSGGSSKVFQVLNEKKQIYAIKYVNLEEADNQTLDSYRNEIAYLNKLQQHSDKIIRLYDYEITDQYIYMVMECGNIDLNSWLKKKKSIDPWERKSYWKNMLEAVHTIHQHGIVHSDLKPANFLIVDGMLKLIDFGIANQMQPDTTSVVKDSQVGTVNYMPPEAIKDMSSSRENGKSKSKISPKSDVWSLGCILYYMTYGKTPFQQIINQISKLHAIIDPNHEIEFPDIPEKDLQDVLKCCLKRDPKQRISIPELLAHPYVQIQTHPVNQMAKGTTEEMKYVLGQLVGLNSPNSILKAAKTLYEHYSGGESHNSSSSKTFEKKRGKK

[6] = Cytotoxicity against human HCT116 cells after 5 days by sulforhodamine B assay; assay type: functional, HCT-116; procedure, shortened: as §1
[7] = Half life in mouse liver microsomes at 1 uM by LC-MS analysis; assay type: ADME; conditions: liver microsomes
[8] = Oral bioavailability in Sprague-Dawley rat at 5 mg/kg by LC-MS/MS analysis; assay type: ADME, organism-based; conditions: in vivo
[9] = molecular target: Cytochrome P450 3A4 (Homo sapiens, UniProt P08684); assay: Inhibition of human CYP3A4 using BFC as substrate preincubated for 10 mins followed by enzyme/substrate addition measured after 30 mins by fluorescence assay; assay type: ADME
Sequence of Cytochrome P450 3A4 (P08684 whole entry): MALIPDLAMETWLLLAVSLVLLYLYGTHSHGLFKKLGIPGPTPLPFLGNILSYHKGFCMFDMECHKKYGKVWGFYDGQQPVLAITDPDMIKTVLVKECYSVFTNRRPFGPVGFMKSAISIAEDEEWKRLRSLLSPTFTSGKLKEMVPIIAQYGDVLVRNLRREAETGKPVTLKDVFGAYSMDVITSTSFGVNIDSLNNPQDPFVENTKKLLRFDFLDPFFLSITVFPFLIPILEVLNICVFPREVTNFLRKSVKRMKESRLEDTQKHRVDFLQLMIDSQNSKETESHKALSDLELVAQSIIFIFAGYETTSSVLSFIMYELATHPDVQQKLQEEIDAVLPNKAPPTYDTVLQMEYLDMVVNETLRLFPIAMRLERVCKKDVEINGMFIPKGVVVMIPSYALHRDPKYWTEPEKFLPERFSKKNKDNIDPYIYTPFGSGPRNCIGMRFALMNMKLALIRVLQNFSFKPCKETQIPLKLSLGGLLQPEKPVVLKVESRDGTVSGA

[10] = molecular target: Aurora kinase B/Inner centromere protein (Homo sapiens, UniProt Q96GD4); assay: Inhibition of AURKB/INCENP (unknown origin) preincubated for 15 mins prior to ATP addition by FRET-based homogenous assay; assay type: protein-complex assay
Sequence of Aurora kinase B/Inner centromere protein (Q96GD4 whole entry): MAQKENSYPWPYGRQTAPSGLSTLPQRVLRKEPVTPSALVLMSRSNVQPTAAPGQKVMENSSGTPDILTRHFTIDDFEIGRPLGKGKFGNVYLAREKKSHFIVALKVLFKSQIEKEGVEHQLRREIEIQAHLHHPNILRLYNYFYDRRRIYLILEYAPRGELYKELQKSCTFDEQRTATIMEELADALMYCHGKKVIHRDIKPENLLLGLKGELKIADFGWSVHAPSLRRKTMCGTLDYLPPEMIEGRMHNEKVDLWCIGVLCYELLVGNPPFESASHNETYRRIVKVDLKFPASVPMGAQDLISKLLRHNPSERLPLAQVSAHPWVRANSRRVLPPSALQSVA
Sequence of Aurora kinase B/Inner centromere protein (Q9NQS7 whole entry, further chain): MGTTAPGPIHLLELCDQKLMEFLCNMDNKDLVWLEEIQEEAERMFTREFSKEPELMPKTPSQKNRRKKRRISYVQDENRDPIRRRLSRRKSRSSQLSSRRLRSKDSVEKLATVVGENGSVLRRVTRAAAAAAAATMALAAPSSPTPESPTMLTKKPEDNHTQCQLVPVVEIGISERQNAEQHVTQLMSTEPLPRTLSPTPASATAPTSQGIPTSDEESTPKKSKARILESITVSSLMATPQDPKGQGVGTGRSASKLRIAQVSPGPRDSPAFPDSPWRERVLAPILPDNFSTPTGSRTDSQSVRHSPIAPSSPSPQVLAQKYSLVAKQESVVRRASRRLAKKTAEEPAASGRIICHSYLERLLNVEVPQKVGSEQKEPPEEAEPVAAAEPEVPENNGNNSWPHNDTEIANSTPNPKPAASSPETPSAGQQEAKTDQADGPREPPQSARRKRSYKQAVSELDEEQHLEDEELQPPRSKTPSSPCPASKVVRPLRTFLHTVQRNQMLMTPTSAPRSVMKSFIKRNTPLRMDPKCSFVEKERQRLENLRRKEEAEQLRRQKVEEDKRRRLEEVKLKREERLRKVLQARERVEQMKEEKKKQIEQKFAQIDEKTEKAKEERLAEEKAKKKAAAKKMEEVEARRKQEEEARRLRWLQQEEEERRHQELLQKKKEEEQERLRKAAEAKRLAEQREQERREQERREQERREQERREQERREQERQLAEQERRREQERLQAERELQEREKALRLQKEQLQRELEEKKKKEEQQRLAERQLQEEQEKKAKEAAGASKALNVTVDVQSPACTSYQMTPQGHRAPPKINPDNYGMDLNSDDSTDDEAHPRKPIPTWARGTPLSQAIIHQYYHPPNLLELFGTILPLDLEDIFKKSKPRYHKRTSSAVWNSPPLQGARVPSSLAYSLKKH
Procedure, shortened: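 The enzyme was AURKB/INCENP in a FRET-based homogeneous assay run to kit specifications, with ATP at 128 μM. […] Each IC50 came from a single determination, reported with its standard fitting error.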

[11] = AUCinfinity in Sprague-Dawley rat at 1 mg/kg, iv by LC-MS/MS analysis; assay type: ADME, organism-based; set-up: time infinity, dose 1 mg/kg, route intravenous; conditions: plasma
[12] = AUCinfinity in Sprague-Dawley rat at 5 mg/kg, po by LC-MS/MS analysis; assay type: ADME, organism-based; set-up: time infinity, dose 5 mg/kg, route oral; conditions: plasma
[13] = Half life in Sprague-Dawley rat at 1 mg/kg, iv by LC-MS/MS analysis; assay type: ADME, organism-based; set-up: dose 1 mg/kg, route intravenous; conditions: in vivo
[14] = AUCinfinity in athymic CD1 nude mouse at 10 mg/kg, po by LC-MS/MS analysis; assay type: ADME, organism-based, Plasma; set-up: time infinity, dose 10 mg/kg, route oral; conditions: athymic CD1 nude, plasma
[15] = organism: Homo sapiens; assay: Selectivity ratio of IC50 for AURKB/INCENP (unknown origin) to IC50 for amino terminal GST-fused full length human TTK
[16] = Clearance in Sprague-Dawley rat at 1 mg/kg, iv by LC-MS/MS analysis; assay type: ADME, organism-based; set-up: dose 1 mg/kg, route intravenous; conditions: in vivo
[17] = Cmax in athymic CD1 nude mouse at 10 mg/kg, po by LC-MS/MS analysis; assay type: ADME, organism-based; set-up: dose 10 mg/kg, route oral; conditions: athymic CD1 nude, in vivo
[18] = AUC in athymic CD1 nude mouse at 10 mg/kg, po by LC-MS/MS analysis; assay type: ADME, organism-based; set-up: dose 10 mg/kg, route oral; conditions: plasma
[19] = Cytotoxicity against human OVCAR3 cells after 5 days by sulforhodamine B assay; assay type: functional, OVCAR-3
[20] = tested on: Liver microsome; assay: as §2; assay type: ADME; conditions: microsomes, 1 µM
[21] = Homo sapiens, MDA-MB-468, 120 h

Row | half-life at 1 µM [4] [min] | IC50 [5] [nM] | half-life at 1 µM [7] [min] | Cmax [17] [ng/mL] | AUC [18] [ng·h/mL] | Compound | GI50 [1, 21] [nM] | GI50 ([6]; Homo sapiens, HCT-116, 120 h) [nM] | bioavailability [8] [%] | IC50 [9] [nM] | IC50 [10] [nM] | also measured
1 | 24 | 2.7 | 21 | – | – | CN1CCC(Oc2ccc(-c3n[nH]c4ccc(C(=O)NC(c5ccsc5)C5CCCC5)cc34)cc2)CC1 (racemic) | 90 | 17 | – | – | – | IC50 [2]: 2000 nM; IC50 [3]: 2900 nM
2 | – | – | – | – | – | O=C(N[C@H](c1ccccn1)C1CCCC1)c1ccc2[nH]nc(-c3ccc(N4C5CCC4COC5)cc3)c2c1 | – | – | 39 | 930 | 1400 | –
3 | > 60 | 1.5 | > 60 | 1200 | – | O=C(N[C@H](CC1CC1)c1ccccn1)c1ccc2[nH]nc(-c3ccc(N4[C@H]5CC[C@H]4CC(O)C5)cc3)c2c1 (some centres undefined) | 27 | 16 | 19 | 1300 | 1200 | AUC(0-inf) [11]: 290 ng·h/mL; AUC(0-inf) [12]: 270 ng·h/mL; half-life [13]: 22.8 min; AUC(0-inf) [14]: 1900 ng·h/mL; Ratio IC50 [15]: > 100; clearance [16]: 57 mL/min/kg
4 | – | – | – | 7 | 25 | NS(=O)(=O)c1cccc(-c2n[nH]c3ccc(NC(=O)C(c4ccsc4)N4CCCC4)cc23)c1 (racemic) | 87 | 39 | – | – | – | –
5 | 15 | 8 | 29 | – | – | CN1CCC(Oc2ccc(-c3n[nH]c4ccc(NC(=O)C(c5ccsc5)C5CCCC5)cc34)cc2)CC1 (racemic) | 190 | 59 | – | – | – | IC50 [2]: 2300 nM
6 | – | 7.4 | – | 180 | 590 | CN1CCN(c2ccc(-c3n[nH]c4ccc(NC(=O)C(c5ccsc5)N5CCCC5)cc34)cc2)CC1 (racemic) | 250 | 57 | – | – | – | –
7 | 1.5 | 7.7 | 1.7 | – | – | O=C(NCC1(N2CCOCC2)CCCCC1)c1ccc2[nH]nc(-c3ccc(N4CCOCC4)cc3)c2c1 | 190 | 39 | – | – | 750 | IC50 [2]: 2300 nM; IC50 [3]: 3800 nM
8 | 10 | 12 | 5.8 | – | – | O=C(CC1(N2CCOCC2)CCCCC1)Nc1ccc2[nH]nc(-c3ccc(N4CCOCC4)cc3)c2c1 | 440 | 94 | – | – | – | IC50 [2]: 2100 nM; IC50 [3]: 1200 nM
9 | – | 17 | – | 3900 | 13500 | O=C(NC(c1ccccc1)C1CC1)c1ccc2[nH]nc(-c3ccc(N4CCOCC4)cc3)c2c1 (racemic) | 330 | 86 | – | – | 190 | –
10 | – | 11 | – | 3500 | 7900 | O=C(Nc1ccc2[nH]nc(-c3ccc(N4CCOCC4)cc3)c2c1)C(c1ccsc1)N1CCCC1 (racemic) | 160 | 27 | – | – | – | –
11 | – | 7.6 | – | 160 | 480 | CN1CCN(c2ccc(-c3n[nH]c4ccc(C(=O)NCC5(N6CCOCC6)CCCCC5)cc34)cc2)CC1 | 180 | 12 | – | – | 440 | –

Row | Compound | half-life at 1 µM [4] [min] | IC50 [5] [nM] | half-life at 1 µM [7] [min] | Cmax [17] [ng/mL] | AUC [18] [ng·h/mL] | GI50 [1, 21] [nM] | GI50 ([6]; Homo sapiens, HCT-116, 120 h) [nM] | bioavailability [8] [%] | IC50 [9] [nM] | IC50 [10] [nM] | also measured
12 | CC(C)CC(NC(=O)c1ccc2[nH]nc(-c3ccc(O[C@H]4C[C@H]5CC[C@@H](C4)N5C=O)cc3)c2c1)c1ccccn1 (mixture of isomers) | – | 3 | – | 280 | 660 | 150 | 64 | – | 410 | 300 | –
13 | O=C(N[C@H](c1ccccn1)C1CCCC1)c1ccc2[nH]nc(-c3ccc(N4[C@H]5CC[C@H]4CC(O)C5)cc3)c2c1 (stereo in doubt; 76) | – | 4.3 | > 60 | 1500 | – | – | – | 13 | 820 | > 6300 | AUC(0-inf) [11]: 190 ng·h/mL; GI50 [1]: 20 nM; GI50 [19]: 50 nM; t1/2 [20]: > 60 min; AUC(0-inf) [12]: 130 ng·h/mL; half-life [13]: 46.8 min; AUC(0-inf) [14]: 2600 ng·h/mL; GI50 [6]: 8 nM; clearance [16]: 91 mL/min/kg
14 | O=CN1[C@@H]2CC[C@H]1C[C@@H](Oc1ccc(-c3n[nH]c4ccc(C(=O)NC(c5ccsc5)C5CCC5)cc34)cc1)C2 (mixture of isomers) | – | 2.5 | – | 33 | 30 | 110 | 41 | – | – | 1200 | –
15 | O=C(N[C@@H](c1ccccn1)C1CC1)c1ccc2[nH]nc(-c3ccc(N4C5CCC4COC5)cc3)c2c1 | > 60 | 2 | > 60 | 1500 | – | 130 | 21 | 75 | 1400 | 1200 | AUC(0-inf) [11]: 240 ng·h/mL; GI50 ([19]; Homo sapiens, OVCAR-3, 120 h): 150 nM; AUC(0-inf) [12]: 890 ng·h/mL; half-life [13]: 24 min; AUC(0-inf) [14]: 2100 ng·h/mL; clearance [16]: 71 mL/min/kg
16 | O=C(N[C@H](c1ncccn1)C1CCCC1)c1ccc2[nH]nc(-c3ccc(N4[C@H]5CC[C@H]4CC(O)C5)cc3)c2c1 (some centres undefined) | > 60 | 1.1 | > 60 | 750 | – | 14 | 1 | 21 | – | 620 | AUC(0-inf) [11]: 130 ng·h/mL; GI50 ([19]; Homo sapiens, OVCAR-3, 120 h): 20 nM; AUC(0-inf) [12]: 140 ng·h/mL; half-life [13]: 43.8 min; AUC(0-inf) [14]: 970 ng·h/mL; clearance [16]: 125 mL/min/kg
